The values that follow come from PubChem BioAssay.

In general, inhibition refers to the drop in the measured response relative to a control, in per cent.

SMILES strings stand for the structures. Active and inactive are the calls of the source.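 Rule for the calls, unless noted: active = inhibition at or above 50% at 10 µM; inactive = inhibition below 50%.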

Assay [1] can be described thus: inhibitors of TNFa-induced NFkB p65 translocation, primary screen, imaging, HUVEC, MLSMR starter and 10KST1 sets (AID 438;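 active = inhibition above 20% together with a positive visual image hit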;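 note: compound added about 3h40 before a 20 min TNFalpha stimulation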;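 for inhibition: signal is the nuclear over cytoplasmic p65 intensity ratio per well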). The note with it: HUVEC TNFa-induced p65 nuclear translocation; cell count: measured here: nuclei count (cytotoxicity indicator), at 2.08 µM; inhibition: at 2 µM, stronger effect = higher value, 0% TNFa-plus-vehicle, 100% no-TNFa wells.
Assay [2] is described as follows: inhibitors of mutant huntingtin aggregation, primary screen, imaging, exon1htt(103Q)mCFP cells, high-content imaging (AID 483;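 active = visual image review flags a hit and inhibition of aggregation exceeds 20%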;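 note: compound exposure lasted 3 days before fixation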;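 for nuclei count: percent of the per-plate median nuclei count of sample wells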). The settings on record: exon1htt(103Q)mCFP cell line, aggregate imaging, at 2 µM; inhibition of aggregation: stronger effect = higher value; nuclei count: measured here: cell count, toxicity.
Assay [3] can be described thus: inhibitors of E-selectin induction by TNFa, primary screen, imaging, HUVEC, immunofluorescence, MLSMR starter and 10KST1 sets (AID 487;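 active = visually confirmed hit in the image check and inhibition above 20%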;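 for inhibition: signal is fraction of cell area covered by stained E-selectin grains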;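 for nuclei count: 100% = median nuclei count of all wells on the same plate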). The note with it: HUVEC TNFalpha-induced E-selectin immunofluorescence imaging, at 2 µM; inhibition: stronger effect = higher value; nuclei count: measured here: cell number, toxicity.
The target of assay [4] is Voltage-gated potassium channel subunit beta-2 (Rattus norvegicus) (UniProt P62483). The assay can be described thus: KvBeta enzyme negative modulators, primary screen, biochemical, NADPH fluorescence (AID 622;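 active = fluorescence slope higher than the sample average by over 3 SD, cut at about -0.22 in these data, passing the limit was not always enough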;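 note: slope of raw intensity against log time taken from 70 to 1610 s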). The settings on record: recombinant KvBeta, 4-cyanobenzaldehyde reduction, at 10 µM, stronger effect = higher value.
Chain of Voltage-gated potassium channel subunit beta-2 (Rattus norvegicus) (P62483 whole entry, looked up): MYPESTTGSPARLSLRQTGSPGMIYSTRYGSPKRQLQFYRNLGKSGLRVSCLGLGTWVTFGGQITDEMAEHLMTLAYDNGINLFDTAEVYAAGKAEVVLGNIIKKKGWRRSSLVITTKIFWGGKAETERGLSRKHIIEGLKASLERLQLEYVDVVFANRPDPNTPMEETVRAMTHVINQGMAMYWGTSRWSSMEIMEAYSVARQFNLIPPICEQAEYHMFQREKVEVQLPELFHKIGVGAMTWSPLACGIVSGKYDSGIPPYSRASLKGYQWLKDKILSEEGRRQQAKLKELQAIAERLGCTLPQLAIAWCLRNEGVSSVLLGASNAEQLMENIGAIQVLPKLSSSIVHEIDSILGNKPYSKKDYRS
The target is the same in assay [5]. Briefly: KvBeta positive modulators, primary screen, biochemical, NADPH fluorescence (AID 623;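 active = NADPH fluorescence slope more negative than the mean of all samples by about 3 SD, 99.7% confidence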;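 note: fluorescence intensity change per second fitted from 20 to 320 s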). The settings on record: Recombinant KvBeta, NADPH fluorescence decrease slope, 10 min; at 10 µM; stronger effect = lower value.
The target in assay [6] is Alpha-2C adrenergic receptor (Homo sapiens) (UniProt P18825). Briefly: modulators of alpha2C/GIRK thallium flux, primary screen, cell-based, HEK293 alpha2C/GIRK1/2 (AID 624;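 active = fluorescence slope after compound addition differing from the mean of all screened samples at 99.7% confidence, in either direction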;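 note: slope of fluorescence ratio to pre-addition baseline per second over 15 to 24 s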). The settings on record: thallium flux BTC fluorescence, at 10 µM, actives lie on both sides.
Chain of Alpha-2C adrenergic receptor (Homo sapiens) (P18825 whole entry, looked up): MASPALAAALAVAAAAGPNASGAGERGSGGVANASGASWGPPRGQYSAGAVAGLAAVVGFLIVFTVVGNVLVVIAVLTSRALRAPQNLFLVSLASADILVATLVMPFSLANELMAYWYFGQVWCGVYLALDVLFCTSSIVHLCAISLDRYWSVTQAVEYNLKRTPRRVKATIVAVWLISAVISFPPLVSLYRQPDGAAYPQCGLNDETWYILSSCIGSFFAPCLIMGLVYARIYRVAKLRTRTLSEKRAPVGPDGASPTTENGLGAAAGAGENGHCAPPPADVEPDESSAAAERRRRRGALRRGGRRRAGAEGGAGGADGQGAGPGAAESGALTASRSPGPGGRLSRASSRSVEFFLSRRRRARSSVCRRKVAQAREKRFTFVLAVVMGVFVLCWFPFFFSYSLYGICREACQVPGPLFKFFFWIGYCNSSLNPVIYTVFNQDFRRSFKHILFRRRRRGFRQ
Assay [7] in a line: inhibitors of larval lipid processing in zebrafish, primary screen, whole organism, PED6 fluorescence, gall bladder and intestine (AID 686;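 active = a full or partial loss of lipid-probe fluorescence in the fish gall bladder, intestine or both, judged by eye; inactive = no fluorescence loss, or compound toxic to the fish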;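 note: larvae 5 to 7 days old with five fish per well; signal comes from phospholipase A2 cleavage of quenched PED6 carried via bile; overnight exposure to compound and PED6 before scoring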). The note with it: Zebrafish larvae PED6 lipid processing, fluorescence scoring; screened at 20 µM (by protocol). An outline of the steps:
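system = live zebrafish larvae aged 5-7 days, whole organism | probe or stimulus = ingested quenched lipid PED6 at 100 nM | doses = 20 µM single dose | timing = overnight exposure | detection = fluorescence microscopy with visual scoring of gall bladder and intestine | read-out = visual per-well fluorescence inhibition score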

The nature of assay [8]: inhibitors of Sendai virus-induced IRF3 signaling, primary screen, TLR/RLR signaling modifier project, cell-based, Sendai virus stimulus, luciferase, 10K MLSCN set (AID 602276).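 Note: firefly luciferase from ISG56 promoter only with Renilla not read in this screen; 0% = Sendai virus plus DMSO and 100% = medium plus DMSO without virus.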 The note with it: HEK293 RL24 IRF3 luciferase reporter, at 10 µM, stronger effect = higher value. Background: In a reporter assay the amount or activity of a reporter protein is the signal.
Assay [9] can be described thus: inhibitors of poly I:C-induced TLR3 signaling, primary screen, cell-based, poly I:C stimulus, luciferase, 10K MLSCN set (AID 602277;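 active = inhibition of the reporter signal at or above 50%; inactive = inhibition below 50%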). The settings on record: HEK293-TLR3 RL24 IRF3 luciferase reporter, at 10 µM, stronger effect = higher value.

As to `COc1nc(-c2ccc(Cl)cc2)ccc1-c1noc(-c2ccncc2)n1`, the cell count in [1] amounted to 332. The inhibition was 1.5% (inactive) in assay [1], -31.6% (inactive) in assay [3], 6.3% (inactive) in assay [8] and -7.25% (inactive) in [9]. Also, the inhibition of aggregation in assay [2] is -4.2% (inactive). The nuclei count in assay [2] was 97.5%; in [3], 114%. The fluorescence slope in [4] is -0.223 (inactive). Moreover, in assay [5], the NADPH fluorescence slope is -1.2e-07 (inactive). In addition, the slope in assay [6] is 0.00449 (inactive). For the same compound, in assay [7], the result was inactive.

`CC1CCCC(C)N1CCNC(=O)C1CCN(S(=O)(=O)N2CCCCC2)CC1` (stereo unspecified): the cell count in assay [1] was determined as 383. The inhibition is 4.2% (inactive) in [1], -93.7% (inactive) in assay [3], -6.08% (inactive) in assay [8] and -0.147% (inactive) in assay [9]. Moreover, the inhibition of aggregation in [2] was 17.2% (inactive). The nuclei count in assay [2] was 104%; in assay [3], 115%. Moreover, the fluorescence slope in assay [4] was -0.384 (inactive). For the same compound, in [5], the NADPH fluorescence slope was 1.9e-05 (inactive). The slope in [6] was 0.00471 (inactive). In addition, in [7], the call was inactive.

Take `O=C(CSc1ccc(-c2ccccc2)nn1)N1CCOCC1`: in assay [1], the cell count worked out at 664. Also, the inhibition in assay [1] was -5.6% (inactive); in assay [3] it was 57.9% (active); in assay [8] it was 5.28% (inactive); in [9] it was -10.6% (inactive). In addition, in assay [2], the inhibition of aggregation is -24% (inactive). Moreover, the results for the nuclei count in assay [2] and in [3] were 118% and 132%, respectively. Also, the fluorescence slope in assay [4] is -0.452 (inactive). Moreover, the NADPH fluorescence slope in assay [5] is -4.4e-05 (inactive). Further, the slope in assay [6] was 0.00495 (inactive). Moreover, the compound was called inactive in assay [7].

On to `COc1ccc(S(=O)(=O)Nc2ccccc2SC)cc1C`, for which the cell count in [1] came to 664. The inhibition is -7.1% (inactive) in [1], -125% (inactive) in assay [3], 12.4% (inactive) in assay [8] and 22.4% (inactive) in assay [9]. The inhibition of aggregation in [2] was 12.2% (inactive). Further, the nuclei count was 102% in assay [2] and 105% in assay [3]. In [4], the fluorescence slope was -0.346 (inactive). For the same compound, the NADPH fluorescence slope in assay [5] was 1.3e-05 (inactive). The slope in assay [6] was 0.00618 (inactive). Moreover, in [7], the outcome was inactive.

On to `COc1ccc(-n2ncc3c(NCc4cccs4)ncnc32)cc1`, for which the cell count in [1] is 424. Further, the inhibition is 3.9% (inactive) in assay [1], -94.5% (inactive) in assay [3], -24.5% (inactive) in [8] and -70.4% (inactive) in assay [9]. Further, in assay [2], the inhibition of aggregation is -20.1% (inactive). For the same compound, the nuclei count in [2] was determined as 98.4%; in [3] it was 106%. In addition, in assay [4], the fluorescence slope is -0.36 (inactive). The NADPH fluorescence slope in [5] is -2e-06 (inactive). Further, the slope in [6] is 0.00593 (inactive). Besides, the outcome in [7] was inactive.

For the compound `Cc1cc(=O)c2n(Cc3ccccc3Cl)nc[n+]2[nH]1`, in assay [1], the cell count is 800. For the same compound, the inhibition in assay [1] is 6% (inactive); in assay [3], -111% (inactive); in assay [8], 5.55% (inactive); in [9], 8.5% (inactive). In addition, the inhibition of aggregation in assay [2] was 3% (inactive). Further, the nuclei count was determined as 97.2% in [2] and 120% in assay [3]. The fluorescence slope in [4] is -0.397 (inactive). Further, in assay [5], the NADPH fluorescence slope was -5.7e-05 (inactive). In addition, the slope in assay [6] was 0.00447 (inactive). Moreover, in assay [7], the call was inactive.

With `COC(=O)c1ccc(NC(=O)C2C3CCC(C3)C2C(=O)O)cc1` (stereo unspecified), in assay [1], the cell count stood at 416. Further, the inhibition in [1] was 2.5% (inactive); in assay [3], 52.5% (inactive); in assay [8], -12.2% (inactive); in [9], -15.9% (inactive). Also, the inhibition of aggregation in assay [2] is 0% (inactive). Further, the nuclei count in assay [2] is 89.6%; in assay [3], 103%. In addition, the fluorescence slope in assay [4] is -0.39 (inactive). For the same compound, in [5], the NADPH fluorescence slope is -1.7e-05 (inactive). In [6], the slope was 0.00477 (inactive). Besides, in assay [7], the outcome was inactive.

`COc1ccc2cc(C(c3nnnn3C(C)(C)C)N3CCc4ccccc4C3)c(=O)[nH]c2c1` (stereo unspecified): the cell count in assay [1] is 311. Besides, the inhibition in assay [1] was 11.9% (inactive); in assay [3] it was 1% (inactive); in assay [8], 24.2% (inactive); in [9] it was 44.5% (inactive). In addition, the inhibition of aggregation in assay [2] is 5.3% (inactive). Also, the nuclei count in assay [2] was 100%; in [3], 94.4%. Also, the fluorescence slope in assay [4] was -0.347 (inactive). Moreover, the NADPH fluorescence slope in assay [5] is -5.8e-05 (inactive). In assay [6], the slope was 0.00475 (inactive). Besides, the outcome in assay [7] was inactive.

For the compound `O=C(Nc1ccc2oc(=O)ccc2c1)c1cccnc1`, the cell count in [1] was 423. Besides, the inhibition in [1] is 7.5% (inactive); in assay [3] it was 1.2% (inactive); in assay [8], 6.9% (inactive); in assay [9], 0.246% (inactive). Further, in [2], the inhibition of aggregation is 4% (inactive). The nuclei count in assay [2] stood at 90.8%; in assay [3], 91.9%. The fluorescence slope in assay [4] is -0.434 (inactive). For the same compound, the NADPH fluorescence slope in assay [5] is -8.3e-06 (inactive). For the same compound, the slope in assay [6] was 0.00437 (inactive). Moreover, in [7], the compound was called inactive.

Consider `COc1ccccc1C(=O)NCC(=O)Nc1ccccc1`, for which the cell count in [1] turned out to be 258. Further, the inhibition in assay [1] is -2.3% (inactive); in assay [3] it was 59% (inactive); in [8], 6.26% (inactive); in assay [9], 8.93% (inactive). The inhibition of aggregation in [2] is 14.2% (inactive). Further, the nuclei count was 94.4% in assay [2] and 27.8% in [3]. For the same compound, in [4], the fluorescence slope was -0.451 (inactive). Besides, the NADPH fluorescence slope in [5] is -4.6e-05 (inactive). For the same compound, in [6], the slope was 0.00528 (inactive). The outcome in assay [7] was inactive.

As for `COc1ccc(CNc2oc(-c3cccc4ccccc34)nc2C#N)cc1`, in assay [1], the cell count turned out to be 570. Further, the inhibition is -3.4% (inactive) in [1], 56.8% (inactive) in [3], 4.97% (inactive) in [8] and 7.07% (inactive) in assay [9]. Further, the inhibition of aggregation in [2] was 8.1% (inactive). In addition, the figures for the nuclei count in assay [2] and in assay [3] were 86.3% and 86.1%, respectively. Also, the fluorescence slope in [4] was -0.183 (inactive). Also, the NADPH fluorescence slope in [5] is 6.8e-06 (inactive). Besides, in [6], the slope is 0.00641 (inactive). Further, the outcome in [7] was inactive.

`COc1cccc(CC(=O)Nn2c(C)nc3ccccc3c2=O)c1`: the cell count in assay [1] amounted to 375. Further, the inhibition in assay [1] is 10.5% (inactive); in assay [3], -2% (inactive); in assay [8], -2.22% (inactive); in [9], 98% (active). Also, the inhibition of aggregation in assay [2] was -8.2% (inactive). Further, the nuclei count was found to be 102% in [2] and 115% in [3]. In addition, the fluorescence slope in assay [4] is -0.395 (inactive). Moreover, the NADPH fluorescence slope in assay [5] is -6e-05 (inactive). Besides, the slope in [6] is 0.00573 (inactive). Moreover, in assay [7], the result was inactive.

`Cc1nnc(NC(=O)C2CCCO2)s1` (stereo unspecified): the cell count in assay [1] was determined as 345. The inhibition in assay [1] was 5.2% (inactive); in [3], -105% (inactive); in [8] it was 6.24% (inactive); in assay [9] it was 6.47% (inactive). The inhibition of aggregation in [2] is -9.5% (inactive). For the same compound, the nuclei count in [2] amounted to 97.4%; in assay [3], 104%. In addition, the fluorescence slope in [4] is -0.467 (inactive). The NADPH fluorescence slope in [5] was -4.2e-05 (inactive). For the same compound, the slope in assay [6] is 0.00593 (inactive). Further, in assay [7], the outcome was “active; weak signal in gallbladder only”.
